Screening results from PubChem BioAssay.
An excerpt weighted towards active compounds, which were near 3% of everything screened.
TRPC4 PAM = allosterically enhances the mouse TRPC4 cation channel. Q9QUQ5. HEK293 TRPC4beta/mu-opioid, DAMGO EC20, Fluo-4 Ca2+ flux; active compounds read high. B-score at 10 µM. 310,000 tested, 0.42% active. AID 2227;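 active = B-score of calcium response area above 5 SD of library B-scores, with initial fluorescence ratio within 5 SD of library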;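 note: B-score of integrated fluorescence ratio over time as area under calcium response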
TRPC4 act = TRPC4 (mouse) channel activation; Q9QUQ5; HEK293 TRPC4beta/mu-opioid, Fluo4 calcium fluorescence; active compounds read high; B-score at 10 µM; 310,000 tested, 0.49% active;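 active = B-score above 5 SD of library B-scores, and initial fluorescence ratio not above library mean plus 5 SD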;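 note: positive B-score marks a calcium rise read as TRPC4 activation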
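Technique: kinetic Fluo4 calcium fluorescence; Test system: TRPC4beta and mu-opioid receptor HEK293 stable cells; Measure: B-scored integrated calcium fluorescence ratio; Benchmarks: low control buffer alone, high control maximal DAMGO; Schedule: 45 min room-temperature Fluo4 loading, 110 s read.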
TRPC6 inh = inhibitors of mouse TRPC6 channel; Q61143; HEK293-TRPC6, membrane potential dye, ACh-evoked depolarization; active compounds read low; B-score at 10 µM; 310,000 tested, 1.1% active;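 active = B-score under library mean minus 3 SD, initial fluorescence not abnormally high, positive integrated signal ratio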;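 note: B-score derived from integrated fluorescence ratio over the kinetic read; more negative B-score means stronger inhibition of depolarization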
Kir21 inh = blocks the mouse Kir2.1 inward-rectifier potassium channel; 310,000 tested, 0.85% active; HEK293-Kir2.1, FluxOR thallium flux fluorescence; active compounds read low; P35561; B-score at 10 µM;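 active = fluorescence ratio B-score at or below minus 3 SD of library scores, with starting-brightness B-score within 2 SD, cut at about -4.2 in these data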;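 note: channel flux triggered by added potassium and thallium sulfate stimulus; B-score of peak minus minimum fluorescence over baseline after thallium stimulus; more negative B-score means stronger Kir2.1 block with less thallium influx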
Target sequence (P35561 whole entry, looked up): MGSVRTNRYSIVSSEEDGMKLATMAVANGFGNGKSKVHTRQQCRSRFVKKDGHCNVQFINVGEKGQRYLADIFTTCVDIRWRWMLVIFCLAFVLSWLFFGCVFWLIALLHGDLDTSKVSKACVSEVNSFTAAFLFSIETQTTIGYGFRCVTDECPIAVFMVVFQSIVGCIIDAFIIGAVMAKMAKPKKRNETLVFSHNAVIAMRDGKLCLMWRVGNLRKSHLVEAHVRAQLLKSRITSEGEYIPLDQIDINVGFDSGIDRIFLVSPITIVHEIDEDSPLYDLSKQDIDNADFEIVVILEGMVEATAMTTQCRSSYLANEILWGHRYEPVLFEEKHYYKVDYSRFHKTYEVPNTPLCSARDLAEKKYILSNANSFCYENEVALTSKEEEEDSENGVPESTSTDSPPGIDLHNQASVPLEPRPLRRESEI
TRPC6 activator = activates the mouse TRPC6 cation channel. Q61143. HEK293-TRPC6 membrane potential dye fluorescence; active compounds read high. B-score at 10 µM. 310,000 tested, 0.13% active;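 active = B-score of the integrated fluorescence ratio above library mean plus 3 SD, and starting fluorescence ratio within library mean plus 5 SD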;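 note: higher score means more depolarization so channel activation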
TRPC4 block = blocks the mouse TRPC4 cation channel | Q9QUQ5 | HEK293 TRPC4beta/mu-opioid, DAMGO-evoked Fluo4 calcium flux; active compounds read low | B-score at 10 µM | 300,000 tested, 0.39% active | AID 2247;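 active = B-score over 3 SD under the library average, no early fluorescence shift, positive overall ratio signal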
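Material: HEK293 cells with stable TRPC4beta plus mu-opioid receptor expression / Probe or stimulus: DAMGO in two steps, submaximal then maximal / Compound: single concentration per test compound / Technique: kinetic Fluo4 fluorescence imaging of calcium influx / Read-out: per-well B score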
TRPC4 sel inh 2 = second selectivity test of TRPC6 inhibitors: effect on mouse TRPC4; 920 tested, 42% active; inhibition, % at 10 µM; shares compounds with TRPC6 inh; HEK293 TRPC4/MOR, membrane potential dye fluorescence; channel activated by saturating DAMGO dose; AID 2776;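 active = compounds whose fluorescence signal differed from control wells by over 3 SD, either direction, in both duplicate plates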
TRPC4 spec = tests whether TRPC6 inhibitors also affect mouse TRPC4; activity change, negative = inhibition, % at 10 µM; HEK293 TRPC4/mu-opioid, membrane potential fluorescence; AID 2777; shares compounds with TRPC6 inh; 920 tested, 61% active;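 active = rise or fall in signal beyond 3 SD of buffer-only wells in both replicate plates, either sign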;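 note: integrated kinetic ratio of fluorescence range over baseline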
HEK293 MPD ctr 2-1 = parental HEK293 nonspecific activity of TRPC6 inhibitors, second screen. shares compounds with TRPC6 inh. parental HEK293 membrane potential dye fluorescence; maximal acetylcholine challenge after compound addition. signal change vs control, % at 10 µM. 920 tested, 31% active. AID 2779;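 active = membrane potential signal moving either way by over 3 SD of the maximum-effect control, in both duplicate plates, meaning non-specific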
HEK293 MPD ctr-1 = checks TRPC6 inhibitor effects in parental HEK293 cells | membrane potential signal change, % at 10 µM | shares compounds with TRPC6 inh | 920 tested, 60% active | AID 2780 | parental HEK293 membrane potential dye fluorescence;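 active = membrane potential signal shifting up or down by more than 3 SD of buffer-only wells, on both duplicate plates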
HEK293 MPD ctr-2 = counter-screen for TRPC6 modulators: effect in parental HEK293 cells; shares compounds with TRPC6 inh; membrane potential dye fluorescence; membrane potential signal change, % at 10 µM; 2,400 tested, 51% active; AID 488924;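 active = membrane potential signal moves up or down beyond 5 SD from buffer-only wells, on both duplicate plates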
HEK293 MPD ctr 2-2 = second counter-screen for TRPC6 modulators: effect in parental HEK293 cells; AID 488926; shares compounds with TRPC6 inh; 2,400 tested, 14% active; inhibition, % at 10 µM; membrane potential dye fluorescence; after compound, maximal acetylcholine stimulation;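 active = membrane potential signal drops by more than 5 SD from the mean control signal, in both duplicate plates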;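 note: plate controls were acetylcholine ECmax control wells for no effect and buffer only wells for full effect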
TRPC4/MOR mod = mouse TRPC4 off-target activity of TRPC6 modulators; shares compounds with TRPC6 inh; HEK293 TRPC4/mu-opioid, membrane potential fluorescence; percent change from control (negative = decrease, positive = increase), % at 10 µM; 2,400 tested, 69% active; AID 488927;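 active = membrane potential signal moved up or down beyond 5 SD of buffer control wells, in both duplicate plates, actives on both sides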;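 note: plate controls were assay buffer wells for no effect and DAMGO maximal-effect wells for full effect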
TRPC4 ctr inh 2 = second selectivity test of TRPC6 modulators against mouse TRPC4. inhibition, % at 10 µM. AID 488928. HEK293 TRPC4/mu-opioid, membrane potential dye fluorescence; stimulated with maximal-effect DAMGO. shares compounds with TRPC6 inh. 2,400 tested, 55% active;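 active = drop in membrane potential signal beyond 5 SD of the control wells in both duplicate plates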;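 note: TRPC4 counter screen for TRPC6 hits run under conditions tuned for TRPC6 not TRPC4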
TRPC6 block conf = mouse TRPC6 inhibitor confirmation; shares compounds with TRPC6 inh; inhibition, % at 10 µM; AID 488960; HEK293-TRPC6, membrane potential dye, ACh-evoked depolarization; 3,300 tested, 43% active;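 active = fluorescence ratio falls more than 5 SD below the full-stimulation control mean, in both duplicate runs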;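 note: integrated fluorescence ratio of peak minus minimum over baseline after agonist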
TRPC6 act conf = confirmation of mouse TRPC6 activators; shares compounds with TRPC6 inh; HEK293-TRPC6 membrane potential dye fluorescence, FDSS; activation, % at 10 µM; 2,800 tested, 11% active; AID 488961;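 active = ratio signal rise beyond 5 SD above unstimulated control wells' mean, seen in both duplicate runs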;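 note: plate controls were buffer EC0 wells for no effect and acetylcholine ECmax response for full effect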
* marks the source's active call; other numbers are inactive results; i = inactive; nt = no result shown.

SMILES	TRPC4 PAM	TRPC4 act	TRPC6 inh	Kir21 inh	TRPC6 activator	TRPC4 block	HEK293 MPD ctr-2	HEK293 MPD ctr 2-2	TRPC4/MOR mod	TRPC4 ctr inh 2	TRPC6 block conf	TRPC6 act conf	others
O=C(C[n+]1cc(-c2ccc(Cl)cc2)n2c1CCC2)N1c2ccccc2Sc2ccccc21	i	i	-6.24*	-0.1	i	i	i	58.0%*	-10.5%*	i	73.0%*	i
CC(=O)c1ccccc1Oc1ncnc(N)c1[N+](=O)[O-]	i	i	i	0.01	i	i	nt	nt	nt	nt	nt	nt
COc1ccc(-c2nc(C#N)c(NCCCN(C)C)o2)cc1OC	i	i	-6.37*	-0.12	i	i	i	i	i	i	i	i
CCN(CC)CCn1nc2c3c(cccc3c1=O)-c1ccccc1-2	i	i	-5.82*	-1.52	i	i	-77.5%*	i	-17.5%*	55.0%*	39.5%*	i
CN(CCO)c1cc(NCCCN2CCC(Cc3ccccc3)CC2)c2nonc2c1[N+](=O)[O-]	i	i	i	-1.16	i	i	nt	nt	nt	nt	nt	nt
CCCn1c(N2CCN(Cc3ccc(Cl)cc3)CC2)nc2ccccc21	i	i	i	-1.71	i	i	nt	nt	nt	nt	nt	nt
Cc1ccc(Nc2nc(-c3sc(N)nc3C)cs2)cc1	i	i	-7.66*	-0.54	i	i	nt	nt	nt	nt	i	i	TRPC4 sel inh 2=i;TRPC4 spec=-10.9%*;HEK293 MPD ctr 2-1=i;HEK293 MPD ctr-1=-237.0%*
O=C(O)c1cccc(S(=O)(=O)N2CCC(n3nnc4cc(C(F)(F)F)ccc43)CC2)c1	i	i	i	0.32	i	i	nt	nt	nt	nt	nt	nt
COc1ccc(C(=O)Nc2ccccc2N2CCCC2)cc1	i	i	i	0.5	i	i	nt	nt	nt	nt	nt	nt
CCOc1ccc2c(c1)-c1c(ssc1=S)C(C)(C)N2	i	i	-5.34*	0.61	i	i	i	i	-21.5%*	63.5%*	i	i
CCOC(=O)c1cnc2c(C)c(C)ccc2c1NCCN1CCOCC1	i	i	-5.8*	0.44	i	i	86.0%*	77.0%*	27.5%*	33.0%*	i	i
Cc1cccc2c(=O)cc(C)n(CC(=O)N3CCOCC3)c12	i	i	i	0.25	i	i	nt	nt	nt	nt	nt	nt
Cn1c(/C=N/Nc2nc3ccccc3[nH]2)nc2ccccc21	i	i	-9.65*	-1.28	i	i	i	i	-10.5%*	i	i	i
Cc1c(S(=O)(=O)Nc2ccc(Oc3ccccc3)cc2)c(=O)n(C)c(=O)n1C	i	i	i	-0.04	i	i	nt	nt	nt	nt	nt	nt
COc1ccc(-n2c(SCCNCCO)nc3sc4c(c3c2=O)CCCC4)cc1	i	i	-5.15*	-0.16	i	i	-142.0%*	i	-34.5%*	74.0%*	51.5%*	i
CCN1/C(=C/c2ccc3cc(C)ccc3[n+]2CC)Sc2ccccc21	i	i	i	-15.3	i	i	nt	nt	nt	nt	nt	nt
CCN(CC)CCC(=O)Nc1cccc2c1C(=O)c1ccccc1C2=O	i	i	-6.39*	-0.65	i	i	i	i	-30.0%*	45.5%*	51.5%*	i
CCc1ccc(N=C2N=C(N)c3ccccc32)cc1	i	i	-7.84*	-1.61	i	i	nt	nt	nt	nt	70.6%*	i	TRPC4 sel inh 2=27.5%*;TRPC4 spec=-21.1%*;HEK293 MPD ctr 2-1=i;HEK293 MPD ctr-1=-465.0%*
c1ccc(COc2ccccc2CNC2CCCC2)cc1	i	i	-7.74*	-2.91	i	i	531.0%*	130.5%*	111.5%*	90.5%*	107.5%*	nt
CN(C(=O)C1CCC(=O)N(Cc2cccc(F)c2)C1)C1CCCCC1 (stereo not drawn)	i	i	i	-3.65	i	i	nt	nt	nt	nt	nt	nt
CCOCCCNc1ncnc2c1[nH]c1ccccc12	i	i	i	-0.76	i	i	nt	nt	nt	nt	nt	nt
CCOc1ccccc1N1CCN(C/C=C/c2ccc(N(C)C)cc2)CC1	i	i	-6.48*	-1.85	i	i	i	i	i	66.5%*	49.5%*	i
N#Cc1ccc(-c2cn(-c3ccccc3)c3[n+]2CCCS3)cc1	i	i	-5.96*	1.7	i	i	-213.5%*	i	-35.0%*	38.0%*	i	i
Cc1cc(C)nc(NC(=NCCc2c[nH]c3ccccc23)NC(=O)Nc2cccc([N+](=O)[O-])c2)n1	i	i	i	0.73	i	i	nt	nt	nt	nt	nt	nt
